The text below walks through data of ChEMBL document CHEMBL1137342 (J Med Chem, 2006).

Molecules are shown by their SMILES.

The target in assay [1] is D(2) dopamine receptor (Rattus norvegicus, UniProt P61169). Kind of assay: Activity at rat dopamine D2L receptor expressed in HEK293 cells assessed as inhibition of forskolin-stimulated cAMP production. It counts as functional, cell-based. The method in brief: (§1)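 HEK293 cells stably expressing rat D2L, grown in DMEM with 5% fetal clone serum, 5% bovine calf serum and puromycin. Confluent monolayers were treated with ligands diluted in EBSS buffer (pH 7.4) with 5 µM forskolin and 500 µM IBMX. The reaction was stopped with 3% TCA. cAMP was measured in duplicate by [3H]cAMP competition with adrenal binding protein (2-3 h, 4 °C).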
D(2) dopamine receptor (Rattus norvegicus, UniProt P61169), sequence (P61169 whole entry): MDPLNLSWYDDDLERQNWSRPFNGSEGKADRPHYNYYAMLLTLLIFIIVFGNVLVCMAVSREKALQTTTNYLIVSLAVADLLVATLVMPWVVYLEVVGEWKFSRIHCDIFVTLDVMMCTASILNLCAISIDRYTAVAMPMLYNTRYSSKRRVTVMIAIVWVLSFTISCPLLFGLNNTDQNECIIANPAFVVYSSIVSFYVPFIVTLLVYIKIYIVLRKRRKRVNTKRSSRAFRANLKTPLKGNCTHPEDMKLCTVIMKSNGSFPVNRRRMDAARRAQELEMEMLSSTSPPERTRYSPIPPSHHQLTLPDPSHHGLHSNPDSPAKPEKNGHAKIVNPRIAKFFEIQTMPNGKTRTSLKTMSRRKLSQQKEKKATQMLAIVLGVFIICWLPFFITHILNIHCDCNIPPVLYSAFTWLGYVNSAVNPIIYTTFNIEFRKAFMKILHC

For assay [2], the target named is T1, D(4) dopamine receptor (Homo sapiens, UniProt P21917).
T1 sequence (P21917 whole entry): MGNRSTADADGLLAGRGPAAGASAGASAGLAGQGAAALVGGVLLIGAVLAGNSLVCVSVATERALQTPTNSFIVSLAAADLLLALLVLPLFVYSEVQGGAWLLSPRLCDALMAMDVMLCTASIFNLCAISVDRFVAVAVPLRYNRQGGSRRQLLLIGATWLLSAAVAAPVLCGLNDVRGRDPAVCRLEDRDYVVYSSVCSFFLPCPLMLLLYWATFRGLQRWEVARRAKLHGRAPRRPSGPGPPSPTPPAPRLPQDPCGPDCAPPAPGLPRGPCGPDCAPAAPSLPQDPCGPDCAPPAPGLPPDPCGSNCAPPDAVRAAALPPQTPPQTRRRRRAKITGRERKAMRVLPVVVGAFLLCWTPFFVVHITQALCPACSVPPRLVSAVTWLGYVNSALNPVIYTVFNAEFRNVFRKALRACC
It counts as functional, cell-based, HEK293.

Assay [3] concerns the target D(2) dopamine receptor (Rattus norvegicus) (UniProt P61169). Description: Intrinsic activity at rat dopamine D2L receptor expressed in HEK293 cells assessed as inhibition of forskolin-stimulated cAMP production relative to dopamine. In kind it is functional, cell-based. The procedure, abridged: as §1
Assay [4] addresses T2, Alpha-2B adrenergic receptor (Homo sapiens, UniProt P18089).
T2 sequence (P18089 whole entry): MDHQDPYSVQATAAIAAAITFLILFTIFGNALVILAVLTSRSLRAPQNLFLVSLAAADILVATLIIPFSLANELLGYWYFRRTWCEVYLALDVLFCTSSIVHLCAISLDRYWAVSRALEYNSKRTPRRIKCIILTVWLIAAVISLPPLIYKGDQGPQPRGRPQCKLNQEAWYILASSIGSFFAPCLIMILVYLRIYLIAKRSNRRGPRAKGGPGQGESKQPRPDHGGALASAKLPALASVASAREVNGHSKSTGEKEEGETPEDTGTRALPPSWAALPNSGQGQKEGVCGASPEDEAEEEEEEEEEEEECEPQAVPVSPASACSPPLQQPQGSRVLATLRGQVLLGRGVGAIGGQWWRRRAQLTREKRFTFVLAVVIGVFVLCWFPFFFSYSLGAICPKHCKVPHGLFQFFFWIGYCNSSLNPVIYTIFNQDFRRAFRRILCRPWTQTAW
Description: Binding affinity to human cloned adrenergic alpha 2B receptor receptor.

Assay [5] has as its target T3, Alpha-2C adrenergic receptor (Homo sapiens, UniProt P18825).
T3 sequence (P18825 whole entry): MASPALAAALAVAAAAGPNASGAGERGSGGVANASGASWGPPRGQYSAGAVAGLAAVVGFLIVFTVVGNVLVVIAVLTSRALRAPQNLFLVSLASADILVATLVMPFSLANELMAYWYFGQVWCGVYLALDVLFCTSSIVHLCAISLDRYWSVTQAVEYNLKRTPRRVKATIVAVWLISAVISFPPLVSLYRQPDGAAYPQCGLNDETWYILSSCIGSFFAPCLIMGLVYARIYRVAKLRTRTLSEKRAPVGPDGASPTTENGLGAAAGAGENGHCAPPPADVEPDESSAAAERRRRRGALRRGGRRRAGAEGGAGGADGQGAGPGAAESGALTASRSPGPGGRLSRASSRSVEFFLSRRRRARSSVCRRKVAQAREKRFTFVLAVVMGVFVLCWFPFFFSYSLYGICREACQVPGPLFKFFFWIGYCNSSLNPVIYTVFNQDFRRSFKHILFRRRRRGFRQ
Description: Binding affinity to human cloned adrenergic alpha 2C receptor receptor.

The target in assay [6] is D(2) dopamine receptor (Homo sapiens, UniProt P14416). Description: Binding affinity to human cloned dopamine D2 receptor.
D(2) dopamine receptor (Homo sapiens, UniProt P14416), sequence (P14416 whole entry): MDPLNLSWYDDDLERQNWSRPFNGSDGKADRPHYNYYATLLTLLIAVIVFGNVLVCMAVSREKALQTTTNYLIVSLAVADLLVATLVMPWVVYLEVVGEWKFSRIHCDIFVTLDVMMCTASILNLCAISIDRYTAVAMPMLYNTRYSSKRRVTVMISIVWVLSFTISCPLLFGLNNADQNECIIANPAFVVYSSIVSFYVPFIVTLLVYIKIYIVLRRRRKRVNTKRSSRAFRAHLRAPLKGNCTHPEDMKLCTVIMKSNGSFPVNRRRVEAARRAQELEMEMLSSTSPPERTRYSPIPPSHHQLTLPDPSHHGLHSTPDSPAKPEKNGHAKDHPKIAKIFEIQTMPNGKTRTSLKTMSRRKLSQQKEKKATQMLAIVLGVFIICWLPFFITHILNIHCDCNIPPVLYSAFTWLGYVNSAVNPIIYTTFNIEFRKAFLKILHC
For assay [7], the target named is T4, Alpha-2A adrenergic receptor (Homo sapiens, UniProt P08913).
T4 sequence (P08913 whole entry): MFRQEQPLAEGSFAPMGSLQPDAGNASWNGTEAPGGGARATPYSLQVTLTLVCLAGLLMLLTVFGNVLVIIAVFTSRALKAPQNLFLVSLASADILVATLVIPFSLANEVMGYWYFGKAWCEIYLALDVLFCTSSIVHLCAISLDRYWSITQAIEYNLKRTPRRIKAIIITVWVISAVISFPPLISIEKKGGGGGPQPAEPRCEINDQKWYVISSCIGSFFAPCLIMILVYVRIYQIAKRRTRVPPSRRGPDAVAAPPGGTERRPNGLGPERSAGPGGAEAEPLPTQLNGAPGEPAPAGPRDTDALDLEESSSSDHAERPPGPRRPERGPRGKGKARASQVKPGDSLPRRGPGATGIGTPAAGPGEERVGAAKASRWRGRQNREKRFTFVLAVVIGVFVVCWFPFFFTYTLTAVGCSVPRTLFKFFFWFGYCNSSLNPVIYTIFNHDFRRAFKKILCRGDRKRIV
Description: Binding affinity to human cloned adrenergic alpha 2A receptor.

The next assay has as its target D(1B) dopamine receptor (Homo sapiens, UniProt P21918). Description: Binding affinity to human cloned dopamine D5 receptor.
A further assay addresses D(3) dopamine receptor (Homo sapiens, UniProt P35462). Description: Binding affinity to human cloned dopamine D3 receptor.
For assay [8], the target named is T1, D(4) dopamine receptor. Description: Binding affinity to human cloned dopamine D4 receptor.
The target of assay [9] is D(1A) dopamine receptor (Sus scrofa, UniProt P50130). Description: Displacement of [3H]SCH-23390 from dopamine D1-like receptor in porcine striata homogenate.
D(1A) dopamine receptor (Sus scrofa, UniProt P50130), sequence (P50130 whole entry): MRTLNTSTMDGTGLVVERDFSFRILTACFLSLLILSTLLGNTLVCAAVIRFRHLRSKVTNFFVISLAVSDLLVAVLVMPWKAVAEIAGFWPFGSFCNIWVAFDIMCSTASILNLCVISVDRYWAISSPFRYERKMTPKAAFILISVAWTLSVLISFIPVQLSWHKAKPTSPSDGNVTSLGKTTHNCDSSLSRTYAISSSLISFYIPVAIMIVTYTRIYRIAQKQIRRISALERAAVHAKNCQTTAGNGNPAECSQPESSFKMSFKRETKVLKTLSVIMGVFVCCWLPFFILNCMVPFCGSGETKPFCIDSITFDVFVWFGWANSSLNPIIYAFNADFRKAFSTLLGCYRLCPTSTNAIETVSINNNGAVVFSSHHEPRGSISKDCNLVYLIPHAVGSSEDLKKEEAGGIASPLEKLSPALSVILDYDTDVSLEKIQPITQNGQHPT
For assay [10], the target named is D(1A) dopamine receptor (Homo sapiens, UniProt P21728). Description: Activity at human dopamine D1 receptor expressed in HEK293 cells assessed as stimulation of cAMP production. It counts as functional, cell-based.
D(1A) dopamine receptor (Homo sapiens, UniProt P21728), sequence (P21728 whole entry): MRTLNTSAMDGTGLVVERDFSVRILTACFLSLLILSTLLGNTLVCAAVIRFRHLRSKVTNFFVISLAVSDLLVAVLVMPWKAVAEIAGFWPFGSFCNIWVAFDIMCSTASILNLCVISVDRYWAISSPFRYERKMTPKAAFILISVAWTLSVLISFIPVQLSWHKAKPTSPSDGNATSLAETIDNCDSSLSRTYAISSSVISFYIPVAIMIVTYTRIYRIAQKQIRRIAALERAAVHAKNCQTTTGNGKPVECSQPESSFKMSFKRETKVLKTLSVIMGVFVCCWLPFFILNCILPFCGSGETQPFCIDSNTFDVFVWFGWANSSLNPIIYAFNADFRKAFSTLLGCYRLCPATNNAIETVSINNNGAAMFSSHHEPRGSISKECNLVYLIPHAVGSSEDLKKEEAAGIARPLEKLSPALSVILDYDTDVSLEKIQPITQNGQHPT

D(2) dopamine receptor (Rattus norvegicus), sequence (P61169 whole entry): as the sequence (P61169 whole entry) above
D(3) dopamine receptor, sequence (P35462 whole entry): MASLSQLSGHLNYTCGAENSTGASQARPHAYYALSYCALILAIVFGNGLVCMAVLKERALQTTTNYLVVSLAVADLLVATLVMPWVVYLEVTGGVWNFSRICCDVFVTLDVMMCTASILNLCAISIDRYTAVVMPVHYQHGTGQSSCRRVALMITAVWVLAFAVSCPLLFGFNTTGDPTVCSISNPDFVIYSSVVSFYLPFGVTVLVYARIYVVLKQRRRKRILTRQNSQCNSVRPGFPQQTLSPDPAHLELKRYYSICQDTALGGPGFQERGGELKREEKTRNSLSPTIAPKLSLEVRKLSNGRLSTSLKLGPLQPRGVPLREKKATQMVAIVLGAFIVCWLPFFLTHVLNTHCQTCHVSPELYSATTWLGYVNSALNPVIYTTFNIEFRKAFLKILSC
D(1B) dopamine receptor, sequence (P21918 whole entry): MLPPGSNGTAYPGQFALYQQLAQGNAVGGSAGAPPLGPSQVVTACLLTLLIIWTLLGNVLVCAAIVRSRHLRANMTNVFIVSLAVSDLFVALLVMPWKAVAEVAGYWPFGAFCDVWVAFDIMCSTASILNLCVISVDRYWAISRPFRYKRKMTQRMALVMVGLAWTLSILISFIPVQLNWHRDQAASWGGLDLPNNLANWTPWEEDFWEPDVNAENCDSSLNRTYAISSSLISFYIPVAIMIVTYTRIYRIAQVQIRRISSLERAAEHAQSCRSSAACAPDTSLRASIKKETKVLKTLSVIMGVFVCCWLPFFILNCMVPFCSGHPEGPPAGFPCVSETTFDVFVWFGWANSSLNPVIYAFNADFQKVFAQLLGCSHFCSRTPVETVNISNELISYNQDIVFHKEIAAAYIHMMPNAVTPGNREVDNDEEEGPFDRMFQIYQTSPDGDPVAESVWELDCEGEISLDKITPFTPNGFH

Regarding `Oc1cc2c(cc1O)[C@@H]1c3ccccc3CN[C@H]1CO2` (single isomer, unassigned), the 50% effective concentration (EC50) on D(2) dopamine receptor [1] was above 10000 nM; at D(4) dopamine receptor [2], 230 nM.

As to `NCCc1ccc(O)c(O)c1`, in [3], the Intrinsic activity was found to be 100%.

Turning to `Oc1cc2c(cc1O)[C@H]1c3ccccc3CN[C@@H]1CC2`, in assay [3], the Intrinsic activity was 70%.

As to `Oc1cc2c(cc1O)C1c3ccccc3CNC1CO2` (racemic) [DOXANTHRINE], the Ki in assay [4] came to 10 nM; in assay [5], 2 nM; on D(2) dopamine receptor [6] it was 1910 nM; in [7], 180 nM; at D(1B) dopamine receptor, 7 nM; on D(3) dopamine receptor, 390 nM. This molecule also yielded a Ki at D(4) dopamine receptor [8] of 90 nM. The EC50 was above 10000 nM on D(2) dopamine receptor [1] and 110 nM at D(4) dopamine receptor [2].

In turn, `CCCN1Cc2ccccc2C2c3cc(O)c(O)cc3OCC21` (racemic) showed an inhibition constant Ki on D(1A) dopamine receptor [9] of 330 nM. Also, the Intrinsic activity in assay [3] came to 92%. In addition, the values for the EC50 at D(2) dopamine receptor [1], on D(1A) dopamine receptor [10] and at D(4) dopamine receptor [2] were 1600 nM, 1100 nM and 21 nM, respectively.

Consider `CCCN1CCC[C@@H]2Cc3n[nH]cc3C[C@H]21`, for which the Intrinsic activity in assay [3] was found to be 95%.

Take `Oc1cc2c(cc1O)[C@H]1c3ccccc3CN[C@@H]1CO2` (single isomer, unassigned): the values for the EC50 at D(2) dopamine receptor [1] and at D(4) dopamine receptor [2] were above 10000 nM and 95 nM, respectively.
